Results taken from ChEMBL document CHEMBL1806466, “2-Amino-4-methyl-5-phenylethyl substituted-7-N-benzyl-pyrrolo[2,3-d]pyrimidines as novel antitumor antimitotic agents that also reverse tumor resistance” (Bioorg Med Chem, 2011).
Activity calls are given as the source filed them. The calls are words filed in the database; no cut-off is given here.

Key:
MCF7 [1] = test: Resistance factor, ratio of IC50 for drug-resistant […] human NCI/ADR cells expressing Pgp in absence of vinblastin to IC50 for drug-sensitive human MCF7 cells in presence of 50 nM vinblastin; format: functional
[2] = Cytotoxic activity against Pgp-deficient human MCF7/VP cells expressing MRP1 after 48 hrs by sulforhodamine B assay; format: functional, cell-based
Outline: (§1)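 Cells plated at ~15% confluency and allowed 24 h to attach, then exposed to varying test concentrations for 48 h. Survival by SRB binding, reported as % decrease in binding versus ethanol solvent controls, mean of three wells. For NCI/ADR, exposure with 0 or 50 nM vinblastine; for MCF-7/VP, with 0 or 1 nM vincristine.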

NCI/ADR = test: Reversal of Pgp-mediated multidrug resistance in human NCI/ADR cells assessed as enhancement of cytotoxicity of vinblastine after 48 hrs by sulforhodamine B assay; format: cell-based
Outline: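 NCI/ADR cells plated at ~15% confluency and allowed 24 h to attach. […] Survival by SRB binding, each value the mean of three wells, with ethanol solvent controls. Pgp Antagonism Score = % survival without vinblastine / % survival with vinblastine.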

[3] = biological target: Multidrug resistance-associated protein 1 (Homo sapiens, UniProt P33527); test: Reversal of MRP1-mediated multidrug resistance in human MCF7/VP cells assessed as enhancement of cytotoxicity of vincristine after 48 hrs by sulforhodamine B assay; format: cell-based
Outline: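 MCF-7/VP cells plated at ~15% confluency and allowed 24 h to attach. […] Survival by SRB binding. MRP1 Antagonism Score = % survival without vincristine / % survival with vincristine.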

Bos taurus = species: Bos taurus; test: Effect on bovine brain microtubule depolymerization assessed as decrease in absorbance at wavelength 340 nm after 15 mins
Outline: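 Bovine brain tubulin purified by three assembly/disassembly cycles followed by ion exchange. Tubulin at 2.5 mg/mL […] in 1 M glutamate, pH 6.6, with 4% DMSO, preincubated with compound at 0 °C for 15 min. 0.5 mM GTP then added and samples warmed to 37 °C. A340 monitored about 60 min.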

[4] = Cytotoxic activity against drug-resistant […]-deficient human NCI/ADR cells expressing Pgp after 48 hrs by sulforhodamine B assay; format: functional, cell-based; conditions: NCI/ADR-RES; outline: as §1
MCF7 [5] = test: Resistance factor, ratio of IC50 for Pgp-deficient human MCF7/VP cells expressing MRP1 in absence of vincristine to IC50 for drug sensitive human MCF7 cells in presence of 1 nM vincristine
MCF7 [6] = test: Cytotoxic activity against drug-sensitive Pgp-, MRP1-deficient human MCF7 cells after 48 hrs by sulforhodamine B assay; conditions: MCF7, 48 h

Sequence of Multidrug resistance-associated protein 1 (P33527 whole entry): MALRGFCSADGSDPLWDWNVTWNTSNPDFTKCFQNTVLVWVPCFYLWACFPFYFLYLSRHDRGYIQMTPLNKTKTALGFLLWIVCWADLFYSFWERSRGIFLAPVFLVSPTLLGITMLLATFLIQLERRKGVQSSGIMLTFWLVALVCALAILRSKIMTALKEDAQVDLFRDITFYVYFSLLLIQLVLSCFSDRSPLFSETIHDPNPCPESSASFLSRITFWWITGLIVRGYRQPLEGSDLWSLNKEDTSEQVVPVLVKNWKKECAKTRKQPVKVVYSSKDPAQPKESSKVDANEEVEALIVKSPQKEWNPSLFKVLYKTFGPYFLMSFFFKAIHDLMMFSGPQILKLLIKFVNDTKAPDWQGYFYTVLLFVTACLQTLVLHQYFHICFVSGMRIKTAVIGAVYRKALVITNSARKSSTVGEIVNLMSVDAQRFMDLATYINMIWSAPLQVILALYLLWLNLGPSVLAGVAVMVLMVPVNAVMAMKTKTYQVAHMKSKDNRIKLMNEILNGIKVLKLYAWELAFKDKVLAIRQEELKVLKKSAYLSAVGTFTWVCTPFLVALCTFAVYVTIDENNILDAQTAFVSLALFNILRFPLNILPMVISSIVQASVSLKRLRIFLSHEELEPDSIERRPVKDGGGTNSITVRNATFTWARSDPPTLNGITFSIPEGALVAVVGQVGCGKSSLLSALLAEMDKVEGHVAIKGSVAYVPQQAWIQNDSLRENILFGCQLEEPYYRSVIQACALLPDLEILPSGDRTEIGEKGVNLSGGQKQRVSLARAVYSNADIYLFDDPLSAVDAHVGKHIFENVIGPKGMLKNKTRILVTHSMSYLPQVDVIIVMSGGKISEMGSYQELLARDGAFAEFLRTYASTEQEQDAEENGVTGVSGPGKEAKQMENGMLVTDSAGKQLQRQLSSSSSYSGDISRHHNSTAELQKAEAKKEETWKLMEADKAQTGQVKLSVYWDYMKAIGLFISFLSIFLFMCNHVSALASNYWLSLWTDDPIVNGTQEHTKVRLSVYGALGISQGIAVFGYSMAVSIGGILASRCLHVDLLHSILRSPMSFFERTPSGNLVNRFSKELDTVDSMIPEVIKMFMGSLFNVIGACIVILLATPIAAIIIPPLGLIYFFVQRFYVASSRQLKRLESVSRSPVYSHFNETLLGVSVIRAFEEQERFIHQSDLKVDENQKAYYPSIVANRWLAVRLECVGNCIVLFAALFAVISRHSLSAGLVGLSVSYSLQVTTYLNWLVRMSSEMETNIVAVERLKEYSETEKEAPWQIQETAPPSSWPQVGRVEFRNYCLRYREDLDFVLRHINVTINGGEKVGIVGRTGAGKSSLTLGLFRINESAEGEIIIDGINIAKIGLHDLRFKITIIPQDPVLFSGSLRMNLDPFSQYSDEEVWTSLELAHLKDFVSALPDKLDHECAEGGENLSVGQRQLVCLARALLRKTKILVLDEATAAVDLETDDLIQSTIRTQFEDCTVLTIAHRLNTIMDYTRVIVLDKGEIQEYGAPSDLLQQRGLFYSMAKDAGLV

## COc1cc(CCc2cn(Cc3ccccc3)c3nc(N)nc(C)c23)cc(OC)c1OC
MCF7 [1]
  Ratio IC50: 0.83
[2]
  IC50: 0.25 µM
NCI/ADR
  Activity: inactive
[3]
  Activity: Not Active
Bos taurus
  Activity: Active
[4]
  IC50: 0.25 µM
MCF7 [5]
  Ratio IC50: 0.83

## CC(=O)O[C@H]1C(=O)[C@@]2(C)[C@H]([C@H](OC(=O)c3ccccc3)[C@]3(O)C[C@H](OC(=O)[C@H](O)[C@@H](NC(=O)c4ccccc4)c4ccccc4)C(C)=C1C3(C)C)[C@]1(OC(C)=O)CO[C@@H]1C[C@@H]2O [PACLITAXEL]
MCF7 [1]
  Ratio IC50: 1080
[2]
  IC50: 0.0028 µM
Bos taurus
  Activity: inactive
[4]
  IC50: 2.7 µM
MCF7 [5]
  Ratio IC50: 1.1

## COc1ccc(CCc2cn(Cc3ccccc3)c3nc(N)nc(C)c23)c(OC)c1
MCF7 [1]
  Ratio IC50: 0.35
[2]
  IC50: 12 µM
NCI/ADR
  Activity: Active
[3]
  Activity: Not Active
Bos taurus
  Activity: inactive
[4]
  IC50: 6 µM
MCF7 [6]
  IC50: 17 µM
MCF7 [5]
  Ratio IC50: 0.71

## COc1ccc(CCc2cn(Cc3ccccc3)c3nc(N)nc(C)c23)cc1OC
MCF7 [1]
  Ratio IC50: 0.29
[2]
  IC50: 7 µM
NCI/ADR
  Activity: inactive
[3]
  Activity: Not Active
Bos taurus
  Activity: inactive
[4]
  IC50: 5 µM
MCF7 [6]
  IC50: 17 µM
MCF7 [5]
  Ratio IC50: 0.41

## CC[C@]1(O)C[C@@H]2CN(CCc3c([nH]c4ccccc34)[C@@](C(=O)OC)(c3cc4c(cc3OC)N(C)[C@H]3[C@@](O)(C(=O)OC)[C@H](OC(C)=O)[C@]5(CC)C=CCN6CC[C@]43[C@@H]65)C2)C1 [VINBLASTINE]
MCF7 [1]
  Ratio IC50: >134
[2]
  IC50: 0.003 µM
Bos taurus
  Activity: Active
[4]
  IC50: > 375 µM
MCF7 [5]
  Ratio IC50: 1.1

## COc1ccccc1CCc1cn(Cc2ccccc2)c2nc(N)nc(C)c12
MCF7 [1]
  Ratio IC50: 1.17
[2]
  IC50: 2.6 µM
NCI/ADR
  Activity: Active
[3]
  Activity: Not Active
[4]
  IC50: 2.7 µM
MCF7 [5]
  Ratio IC50: 1.13

## Cc1nc(N)nc2c1c(CCc1ccccc1Cl)cn2Cc1ccccc1
MCF7 [1]
  Ratio IC50: 0.55
[2]
  IC50: 15 µM
NCI/ADR
  Activity: inactive
[3]
  Activity: Not Active
Bos taurus
  Activity: inactive
[4]
  IC50: 11 µM
MCF7 [6]
  IC50: 20 µM
MCF7 [5]
  Ratio IC50: 0.75

## COc1cc(CCc2cn(Cc3ccccc3)c3nc(N)nc(C)c23)c(OC)c(OC)c1
MCF7 [1]
  Ratio IC50: 0.66
[2]
  IC50: 63 µM
NCI/ADR
  Activity: Active
[3]
  Activity: Active
Bos taurus
  Activity: inactive
[4]
  IC50: 33 µM
MCF7 [6]
  IC50: 50 µM
MCF7 [5]
  Ratio IC50: 1.26

## COc1cc(OC)c(OC)cc1CCc1cn(Cc2ccccc2)c2nc(N)nc(C)c12
MCF7 [1]
  Ratio IC50: 0.66
[2]
  IC50: 15 µM
NCI/ADR
  Activity: inactive
[3]
  Activity: Not Active
Bos taurus
  Activity: inactive
[4]
  IC50: 10 µM
MCF7 [6]
  IC50: 15 µM
MCF7 [5]
  Ratio IC50: 1

## CC[C@]1(O)C[C@H]2CN(CCc3c([nH]c4ccccc34)[C@@](C(=O)OC)(c3cc4c(cc3OC)N(C=O)[C@H]3[C@@](O)(C(=O)OC)[C@H](OC(C)=O)[C@]5(CC)C=CCN6CC[C@]43[C@@H]65)C2)C1 [VINCRISTINE]
MCF7 [1]
  Ratio IC50: 167
[2]
  IC50: 0.0093 µM
Bos taurus
  Activity: Active
[4]
  IC50: 100 µM
MCF7 [5]
  Ratio IC50: 15.5

## COc1cc(CCc2cn(Cc3ccccc3)c3nc(N)nc(C)c23)cc(OC)c1
MCF7 [1]
  Ratio IC50: 0.48
[2]
  IC50: 17 µM
NCI/ADR
  Activity: inactive
[3]
  Activity: Active
Bos taurus
  Activity: inactive
[4]
  IC50: 12 µM
MCF7 [6]
  IC50: 25 µM
MCF7 [5]
  Ratio IC50: 0.68

## COc1ccc(CCc2cn(Cc3ccccc3)c3nc(N)nc(C)c23)c(OC)c1OC
MCF7 [1]
  Ratio IC50: 0.61
[2]
  IC50: 20 µM
NCI/ADR
  Activity: inactive
[3]
  Activity: Active
Bos taurus
  Activity: Active
[4]
  IC50: 11 µM
MCF7 [6]
  IC50: 18 µM
MCF7 [5]
  Ratio IC50: 1.11

## COc1cccc(OC)c1CCc1cn(Cc2ccccc2)c2nc(N)nc(C)c12
MCF7 [1]
  Ratio IC50: 0.54
[2]
  IC50: 20 µM
NCI/ADR
  Activity: Active
[3]
  Activity: Not Active
Bos taurus
  Activity: Active
[4]
  IC50: 12 µM
MCF7 [6]
  IC50: 22 µM
MCF7 [5]
  Ratio IC50: 0.91
